The target in experiment [1] is T1, CckA_ΔTM (Caulobacter vibrioides, UniProt Q9X688).
T1 sequence (Q9X688 72-691): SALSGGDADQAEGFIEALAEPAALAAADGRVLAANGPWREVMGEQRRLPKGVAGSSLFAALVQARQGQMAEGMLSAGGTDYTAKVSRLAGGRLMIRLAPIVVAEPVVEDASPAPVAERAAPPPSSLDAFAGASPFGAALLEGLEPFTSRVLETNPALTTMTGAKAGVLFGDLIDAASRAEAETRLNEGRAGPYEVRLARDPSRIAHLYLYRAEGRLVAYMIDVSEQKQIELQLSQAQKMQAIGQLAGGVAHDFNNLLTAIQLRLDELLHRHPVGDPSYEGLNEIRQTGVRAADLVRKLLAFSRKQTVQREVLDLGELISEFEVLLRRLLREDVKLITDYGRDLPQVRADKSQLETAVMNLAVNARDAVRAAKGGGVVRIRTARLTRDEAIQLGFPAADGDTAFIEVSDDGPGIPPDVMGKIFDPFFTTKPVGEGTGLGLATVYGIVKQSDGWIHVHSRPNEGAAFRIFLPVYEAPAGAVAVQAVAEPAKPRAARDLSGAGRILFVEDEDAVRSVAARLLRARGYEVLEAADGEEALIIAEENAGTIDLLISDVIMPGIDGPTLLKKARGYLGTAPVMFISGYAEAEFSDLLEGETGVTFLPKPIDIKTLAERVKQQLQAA
Put plainly: Global fit of kinetic model to CckA_ΔTM phosphorylation progress curves. The format is biochemical, Caulobacter crescentus. The conditions noted are these: simulations; rate with which the data can be fit. The gist of the method:
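Progress curves of net CckA_ΔTM~P come from radiolabelled ATP reactions, with ADP or c-di-GMP added to aliquots after 30 min. The curves were globally fitted to a kinetic model using standard first- and second-order reaction kinetics, set up as a system of coupled ordinary differential equations. Rate parameters such as kr are taken from that global fit.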

Experiment [2] addresses T1, CckA_ΔTM. Nature of the experiment: CckA phosphorylation assay by autoradiography. In kind it is biochemical, Caulobacter crescentus. Conditions: for net CckA_ΔTM~P after addition of effector: ADP or c-di-GMP added after 30 min of incubation with 500 μM ATP. The gist of the method:
(§1)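 MBP-tagged CckA_ΔTM (residues S72–A691) or its point mutants are incubated at room temperature with 500 μM ATP plus 5 μCi γ32P-ATP. Further nucleotides are added at set times. Where applicable, ATP is converted to ADP with 1.5 U hexokinase and 5 mM D-glucose. Reactions are stopped in SDS sample buffer and run on 10% SDS gels. Wet gels are exposed to a phosphor screen (0.5–3 h) and scanned.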

Another experiment has as its target T2, CckA_CA (Caulobacter vibrioides, UniProt Q9X688).
T2 sequence (Q9X688 379-545): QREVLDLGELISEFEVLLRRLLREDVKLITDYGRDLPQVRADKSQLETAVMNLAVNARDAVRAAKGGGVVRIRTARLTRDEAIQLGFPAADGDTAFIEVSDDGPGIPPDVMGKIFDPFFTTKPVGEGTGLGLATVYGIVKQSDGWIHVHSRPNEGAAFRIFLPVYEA
Nature of the experiment: ITC ligand binding to CckA_CA. Set-up: species or system Caulobacter crescentus. The gist of the method:
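Protein was expressed in E. coli Rosetta (DE3), induced with 0.1 mM IPTG at 22°C, and purified by Ni-NTA then gel filtration (30 mM Tris-HCl pH 7.5, 100 mM NaCl, 5 mM MgCl2). Isothermal titration calorimetry was run at 25 or 12°C, stirring 300 rpm, 200 s preinjection delay, 250 s recording interval. Data were fitted to a single-site model, refitted with N fixed at 1.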

A further experiment has as its target T3, CckA_ΔTM G318A (Caulobacter vibrioides, UniProt Q9X688, G318A).
T3 sequence (Q9X688 72-691 G318A): T1 sequence (Q9X688 72-691) with G247A
Put plainly: CckA phosphorylation assay by autoradiography, G318A. The format is biochemical, Caulobacter crescentus. The conditions noted are these: 15 min of ATP incubation, 75 μM c-di-GMP. The gist of the method: as §1

The target in another experiment is T4, CckA_ΔTM G515D (Caulobacter vibrioides, UniProt Q9X688, G515D).
T4 sequence (Q9X688 72-691 G515D): T1 sequence (Q9X688 72-691) with G444D
Put plainly: CckA phosphorylation assay by autoradiography, G515D. Conditions: 15 min of ATP incubation, 75 μM c-di-GMP. In kind it is biochemical, Caulobacter crescentus. The gist of the method:
as §1

Another experiment has as its system CckA_ΔTM Y514D. The conditions noted are these: cited from earlier work.
For another experiment, the system named is CckA_ΔTM W523A. Conditions: cited from earlier work.
In a further experiment the test system is CckA_ΔTM F539A. The conditions noted are these: cited from earlier work.

Changes are numbered by the printed parent chain. pKd: −log10 of the molar value. Like-named read-outs stand apart in the source and are kept apart here.

Consider `Nc1ncnc2c1ncn2[C@@H]1O[C@H](COP(=O)(O)OP(=O)(O)O)[C@@H](O)[C@H]1O` [ADP, adenosine diphosphate], for which, on CckA_ΔTM [1], the “rate of debinding (kr)” value is recorded as 10^−2 to 10^−3 s^−1. The “net CckA_ΔTM~P after addition of effector” value on CckA_ΔTM [2] is on record as “dose-dependent boost in dephosphorylation”.
By pKd is commonly meant the negative decadic logarithm of the Kd, by convention in mol/L. For the compound `Nc1ncnc2c1ncn2[C@@H]1O[C@H](COP(=O)(O)OP(=O)(O)NP(=O)(O)O)[C@@H](O)[C@H]1O` [AMPPNP], the pKd on CckA_CA (read-out: Kd, AMPPNP binding, - c-di-GMP, 12°C) is ~5.00.
`Nc1nc2c(ncn2[C@@H]2O[C@@H]3COP(=O)(O)O[C@H]4[C@@H](O)[C@H](n5cnc6c(=O)[nH]c(N)nc65)O[C@@H]4COP(=O)(O)O[C@H]3[C@H]2O)c(=O)[nH]1` [c-di-GMP, cyclic di–guanosine monophosphate]: the negative logarithm of the Kd (pKd) at CckA_CA (read-out: Kd, c-di-GMP binding, Fig. 3C (in the presence of 5 mM ADP or AMPPNP)) is ~4.70. Besides, the “response of net phosphorylation to c-di-GMP” value at CckA_ΔTM G318A was “virtually no response”. Besides, on CckA_ΔTM G515D, the “response of net phosphorylation to c-di-GMP (in vitro phenotype)” value is on record as “identical to that of G318A”. Also, the “c-di-GMP binding in UV-cross-linking experiments” value with CckA_ΔTM Y514D, in the experiment on CckA_ΔTM W523A and in the experiment on CckA_ΔTM F539A was “lack of c-di-GMP binding” in each case. Further, the “net CckA phosphorylation with effector present throughout” value at CckA_ΔTM [2] (15 min of ATP incubation, 75 μM c-di-GMP) is “effectively blocked”. The “net CckA_ΔTM~P after addition of effector” value on CckA_ΔTM [2] is “efficiently and rapidly dephosphorylated”.
